Experimental data: ChEMBL document CHEMBL4732230, “Design, synthesis, and biological evaluation of 4-benzoylamino-1H-pyrazole-3-carboxamide derivatives as potent CDK2 inhibitors” (Eur J Med Chem, 2021)

Columns and labels:
[1] = target: Cyclin-dependent kinase 1/cyclin B1 (Homo sapiens, UniProt P06493); type: protein-complex assay
[2] = target: CDK2/Cyclin A2 (Homo sapiens, UniProt P24941); assay: Inhibition of CDK2/cyclin A2 (unknown origin) using FAM-labeled peptide and ATP as substrate preincubated for 10 mins followed by substrate addition by mobility shift assay; type: protein-complex assay
[3] = Cytotoxicity against human LX2 cells assessed as inhibition of cell growth at 100 uM measured after 96 hrs by Celltiter-Glo luminescent assay; type: cell-based
Procedure, shortened: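 LX2 cells grown in DMEM with 10% fetal bovine serum and 1% penicillin/streptomycin, plated in 96-well plates. They were treated with compound at […] or DMSO control for 96 h. Viability was read by CellTiter-Glo luminescence and expressed as percent inhibition.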

[4] = tested on: MRC5; assay: Cytotoxicity against human MRC5 cells assessed as reduction in cell viability measured after 96 hrs by Celltiter-Glo luminescent assay; type: cell-based; details: MRC5, 96 h
Procedure, shortened: (§1)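 Cells in DMEM (A2058, MRC5) or RPMI 1640 (MV4-11), each with 10% fetal bovine serum and 1% penicillin/streptomycin. Cells were plated in 96-well plates and exposed to serially concentrated compound for 96 h, with DMSO as control. Viability was read by CellTiter-Glo luminescence and IC50 derived.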

[5] = tested on: MV4-11; assay: Antiproliferative activity against human MV4-11 cells assessed as reduction in cell viability measured after 96 hrs by Celltiter-Glo luminescent assay; type: functional, cell-based; details: MV4-11, 96 h
Procedure, shortened: as §1

[6] = tested on: A2058; assay: Antiproliferative activity against human A2058 cells assessed as reduction in cell viability measured after 96 hrs by Celltiter-Glo luminescent assay; type: functional, cell-based; details: A2058, 96 h
Procedure, shortened: as §1

Cyclin-dependent kinase 1/cyclin B1, sequence (P06493 whole entry): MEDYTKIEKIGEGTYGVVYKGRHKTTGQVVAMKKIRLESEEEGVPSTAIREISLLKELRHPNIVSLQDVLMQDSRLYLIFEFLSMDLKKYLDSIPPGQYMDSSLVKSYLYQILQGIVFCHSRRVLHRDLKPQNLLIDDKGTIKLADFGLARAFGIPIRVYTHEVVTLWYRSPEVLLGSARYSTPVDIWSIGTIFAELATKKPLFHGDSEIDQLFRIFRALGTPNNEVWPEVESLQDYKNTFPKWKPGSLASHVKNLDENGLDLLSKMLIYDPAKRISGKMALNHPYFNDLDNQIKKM
Cyclin-dependent kinase 1/cyclin B1, sequence (P14635 whole entry, further chain): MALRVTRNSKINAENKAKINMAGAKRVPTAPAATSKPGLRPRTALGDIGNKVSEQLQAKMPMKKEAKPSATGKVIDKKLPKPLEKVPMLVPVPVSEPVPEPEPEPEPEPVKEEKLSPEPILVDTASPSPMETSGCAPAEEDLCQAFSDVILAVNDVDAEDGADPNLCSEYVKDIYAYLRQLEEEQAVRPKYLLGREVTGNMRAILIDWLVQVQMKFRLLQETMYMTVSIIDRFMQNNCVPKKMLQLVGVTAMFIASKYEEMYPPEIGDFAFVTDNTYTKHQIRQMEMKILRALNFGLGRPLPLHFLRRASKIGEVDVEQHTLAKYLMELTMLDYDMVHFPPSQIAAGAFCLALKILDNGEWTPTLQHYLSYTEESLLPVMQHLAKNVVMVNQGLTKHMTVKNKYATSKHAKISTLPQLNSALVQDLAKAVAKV

| Compound | IC50 [1] [nM] | IC50 [2] [nM] | IC50 [5] [nM] | inhibition at 96 h, 100 µM [3] [%] | IC50 [4] [nM] | IC50 [6] [nM] |
| --- | --- | --- | --- | --- | --- | --- |
| CN1CCN(CCNC(=O)c2cccc(-c3ccc(F)c(C(=O)Nc4c[nH]nc4C(=O)Nc4ccc(F)cc4)c3F)c2)CC1 | 350 | 67 |  |  |  |  |
| O=C(Nc1ccc(F)cc1)c1n[nH]cc1NC(=O)c1c(F)ccc(-c2cccc(CO)c2)c1F | 537 | 76 |  |  |  |  |
| O=C(NC1CCNCC1)c1n[nH]cc1NC(=O)c1c(Cl)cccc1Cl [AT-7519] |  |  | 391 | 39.4 | 425 |  |

More lines, main results first:

| IC50 [1] [nM] | IC50 [2] [nM] | IC50 [5] [nM] | Compound | inhibition at 96 h, 100 µM [3] [%] | IC50 [4] [nM] | IC50 [6] [nM] |
| --- | --- | --- | --- | --- | --- | --- |
| 236 | 26 |  | O=C(Nc1ccc(F)cc1)c1n[nH]cc1NC(=O)c1c(F)ccc(-c2cccc(O)c2)c1F |  |  |  |
| 278 | 51 |  | O=C(Nc1ccc(F)cc1)c1n[nH]cc1NC(=O)c1c(F)ccc(-c2ccc(F)nc2)c1F |  |  | 6310 |
